Measurements published in ChEMBL document CHEMBL4732238, “Synthesis, biological evaluation, and structure-activity relationships of new tubulin polymerization inhibitors based on 5-amino-1,2,4-triazole scaffold” (Bioorg Med Chem Lett, 2021).
pIC50: −log10 of the molar value.

What was measured:
HeLa [1] = assay: Antiproliferative activity against human HeLa cells assessed as cell growth inhibition at 100 uM by MTT assay relative to control; type: functional; settings: read-out: GI
Procedure, shortened: (§1)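 Five human lines (MCF-7, HeLa, A549, PC-3, Panc-1) exposed to a single 100 μM concentration. Viability read by MTT. Results expressed as […] versus untreated control cells.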

PC-3 = assay: Antiproliferative activity against human PC-3 cells assessed as cell growth inhibition at 100 uM by MTT assay relative to control; type: functional; settings: read-out: GI; procedure, shortened: as §1
MCF7 [2] = assay: Antiproliferative activity against human MCF7 cells assessed as cell growth inhibition at 100 uM by MTT assay relative to control; type: functional; settings: read-out: GI; procedure, shortened: as §1
A549 = assay: Antiproliferative activity against human A549 cells assessed as cell growth inhibition at 100 uM by MTT assay relative to control; type: functional; settings: read-out: GI; procedure, shortened: as §1
PANC-1 [3] = assay: Antiproliferative activity against human PANC-1 cells assessed as cell growth inhibition at 100 uM by MTT assay relative to control; type: functional; settings: read-out: GI; procedure, shortened: as §1
K562 = assay: Antiproliferative activity against human K562 cells assessed as cell growth inhibition by MTT assay; type: functional, cell-based
PANC-1 [4] = assay: Antiproliferative activity against human PANC-1 cells assessed as cell growth inhibition by MTT assay; type: functional, cell-based
Procedure, shortened: (§2)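 MTT antiproliferation readout. […] Mean ± SD from three independent experiments.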

HeLa [5] = assay: Antiproliferative activity against human HeLa cells assessed as cell growth inhibition by MTT assay; type: functional, cell-based; procedure, shortened: as §2
Tubulin (Homo sapiens) = Tubulin (Homo sapiens) (UniProt P68371+Q9H4B7+P0DPH7+P68366+Q13509+Q71U36+P04350+Q3ZCM7+P07437+P68363+Q9BQE3+Q6PEY2+Q13885+Q9BVA1+Q9BUF5); assay: Inhibition of tubulin (unknown origin) polymerization at 10 uM measured every 1 min over 20 mins by fluorescence assay relative to control; type: protein-complex assay
Procedure, shortened: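 Tubulin in reaction buffer incubated at 37 °C with test agent at final 10 μM; control 1% DMSO. Polymerization followed at 340 nm, read every minute over 20 min. Run three times.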

MCF7 [6] = assay: Antiproliferative activity against human MCF7 cells assessed as cell growth inhibition by MTT assay; type: functional, cell-based; procedure, shortened: as §2
HeLa [7] = assay: Cell cycle arrest in human HeLa cells assessed as accumulation at G1/G0 phase at 10 uM measured after 48 hrs by propidium iodide staining based flow cytometry (reference value: 54.82 %); type: functional
HeLa [8] = assay: Cell cycle arrest in human HeLa cells assessed as accumulation at G2/M phase at 10 uM measured after 48 hrs by propidium iodide staining based flow cytometry (reference value: 14.45 %); type: functional
HeLa [9] = assay: Cell cycle arrest in human HeLa cells assessed as accumulation at S phase at 20 uM measured after 48 hrs by propidium iodide staining based flow cytometry (reference value: 30.73 %); type: functional
HeLa [10] = assay: Cell cycle arrest in human HeLa cells assessed as accumulation at G2/M phase at 40 uM measured after 48 hrs by propidium iodide staining based flow cytometry (reference value: 14.45 %); type: functional
HeLa [11] = assay: Cell cycle arrest in human HeLa cells assessed as accumulation at S phase at 10 uM measured after 48 hrs by propidium iodide staining based flow cytometry (reference value: 30.73 %); type: functional
HeLa [12] = assay: Cell cycle arrest in human HeLa cells assessed as accumulation at G2/M phase at 20 uM measured after 48 hrs by propidium iodide staining based flow cytometry (reference value: 14.45 %); type: functional
HeLa [13] = assay: Cell cycle arrest in human HeLa cells assessed as accumulation at S phase at 40 uM measured after 48 hrs by propidium iodide staining based flow cytometry (reference value: 30.73 %); type: functional
HeLa [14] = assay: Cell cycle arrest in human HeLa cells assessed as accumulation at G1/G0 phase at 40 uM measured after 48 hrs by propidium iodide staining based flow cytometry (reference value: 54.82 %); type: functional
HeLa [15] = assay: Cell cycle arrest in human HeLa cells assessed as accumulation at G1/G0 phase at 20 uM measured after 48 hrs by propidium iodide staining based flow cytometry (reference value: 54.82 %); type: functional

SMILES	inhibition of growth at 100 µM (HeLa [1])	inhibition of growth at 100 µM (PC-3)	inhibition of growth at 100 µM (MCF7 [2])	inhibition of growth at 100 µM (A549)	inhibition of growth at 100 µM (PANC-1 [3])	further results
COc1cc(-c2nc(N)n(CC(=O)Nc3ccc(Cl)cc3)n2)cc(OC)c1OC	30%	14%	37%	22%	12%	–
CCCc1ccc(NC(=O)Cn2nc(-c3cc(OC)c(OC)c(OC)c3)nc2N)cc1	75%	61%	70%	37%	91%	pIC50 (K562): 4.39; pIC50 (PANC-1 [4]): 4.70; pIC50 (HeLa [5]): 4.25; inhibition (Tubulin (Homo sapiens)): 14%; pIC50 (MCF7 [6]): 4.35
COc1cc(-c2nc(N)n(CC(=O)Nc3ccc(C)c(C)c3)n2)cc(OC)c1OC	20%	–	32%	29%	32%	–
COc1cc(-c2nc(N)n(CC(=O)c3ccc(F)c(F)c3)n2)cc(OC)c1OC	31%	28%	48%	14%	52%	–
COc1cc(-c2nc(N)n(Cc3cccc(C#N)c3)n2)cc(OC)c1OC	28%	–	43%	30%	6%	–
COc1cc(-c2nc(N)n(CC(=O)c3ccc(F)cc3)n2)cc(OC)c1OC	9%	18%	27%	13%	–	–
COc1ccc(/C=C\c2cc(OC)c(OC)c(OC)c2)cc1O [COMBRETASTATIN A4]	–	–	–	–	–	pIC50 (K562): 6.21; pIC50 (HeLa [5]): 8.33; pIC50 (MCF7 [6]): 6.77
COc1cc(-c2nc(N)n(CC(=O)Nc3ccc(N(C)C)cc3)n2)cc(OC)c1OC	29%	–	14%	7%	–	–
CCc1ccc(NC(=O)Cn2nc(-c3cc(OC)c(OC)c(OC)c3)nc2N)cc1	12%	40%	31%	27%	–	–
COc1cc(-c2nc(N)n(Cc3ccc(C)cc3)n2)cc(OC)c1OC	76%	39%	55%	34%	53%	pIC50 (K562): 4.77; pIC50 (PANC-1 [4]): 4.21; pIC50 (HeLa [5]): 4.33; inhibition (Tubulin (Homo sapiens)): 25%; pIC50 (MCF7 [6]): 4.13
COc1cc(-c2nc(N)n(Cc3ccc(F)cc3)n2)cc(OC)c1OC	28%	41%	34%	42%	7%	–
COc1cc(-c2nc(N)n(CC(=O)Nc3ccc(C)cc3)n2)cc(OC)c1OC	35%	31%	–	–	5%	–
COc1cccc(NC(=O)Cn2nc(-c3cc(OC)c(OC)c(OC)c3)nc2N)c1	39%	6%	–	–	–	–
COc1cc(-c2nc(N)n(Cc3ccc(Cl)cc3)n2)cc(OC)c1OC	55%	48%	49%	38%	39%	–
COc1cc(-c2nc(N)n(CC(=O)Nc3ccc(C(C)(C)C)cc3)n2)cc(OC)c1OC	95%	70%	93%	93%	93%	Activity (HeLa [7]): 54.33%; Activity (HeLa [8]): 14.7%; Activity (HeLa [9]): 28.35%; Activity (HeLa [10]): 28.74%; Activity (HeLa [11]): 30.96%; Activity (HeLa [12]): 15.59%; pIC50 (K562): 5.03; pIC50 (PANC-1 [4]): 4.45; pIC50 (HeLa [5]): 4.72; Activity (HeLa [13]): 18.6%; Activity (HeLa [14]): 52.66%; Activity (HeLa [15]): 56.06%; inhibition (Tubulin (Homo sapiens)): 48%; pIC50 (MCF7 [6]): 4.45
COc1cc(-c2nc(N)n(CC(=O)c3ccc(C)cc3)n2)cc(OC)c1OC	70%	35%	53%	–	17%	pIC50 (K562): 4.48; pIC50 (PANC-1 [4]): < 4.00; pIC50 (HeLa [5]): 4.27; inhibition (Tubulin (Homo sapiens)): 42%; pIC50 (MCF7 [6]): 4.28
COc1cc(-c2nc(N)n(CC(=O)Nc3ccc(C(C)C)cc3)n2)cc(OC)c1OC	45%	37%	8%	–	22%	–
COc1cc(-c2nc(N)n(CC(=O)Nc3c(C)cc(C)cc3C)n2)cc(OC)c1OC	49%	50%	34%	16%	32%	–
COc1cc(-c2nc(N)n(Cc3cc(OC(F)(F)F)cc(OC(F)(F)F)c3)n2)cc(OC)c1OC	73%	36%	55%	6%	71%	pIC50 (K562): 4.50; pIC50 (PANC-1 [4]): 4.14; pIC50 (HeLa [5]): 4.27; pIC50 (MCF7 [6]): < 4.00
COc1cc(-c2nc(N)n(Cc3ccccc3F)n2)cc(OC)c1OC	33%	35%	33%	24%	5%	–
COc1ccc(NC(=O)Cn2nc(-c3cc(OC)c(OC)c(OC)c3)nc2N)cc1OC	41%	42%	12%	22%	14%	–
COc1cc(-c2nc(N)n(CC(=O)c3ccc(Br)cc3)n2)cc(OC)c1OC	41%	38%	27%	12%	6%	–
COc1cccc(C(=O)Cn2nc(-c3cc(OC)c(OC)c(OC)c3)nc2N)c1	27%	37%	30%	20%	–	–
COc1cc(-c2nc(N)n(CC(=O)c3ccc(Cl)cc3)n2)cc(OC)c1OC	38%	26%	–	26%	6%	–
COc1ccc(NC(=O)Cn2nc(-c3cc(OC)c(OC)c(OC)c3)nc2N)cc1	30%	33%	50%	9%	–	–
COc1cc(-c2nc(N)n(CC(=O)Nc3cccc(C)c3)n2)cc(OC)c1OC	18%	50%	23%	34%	10%	–
COc1cc(-c2nc(N)n(CC(=O)c3ccccc3)n2)cc(OC)c1OC	42%	–	30%	15%	4%	–
COc1cc(-c2nc(N)n(Cc3ccc([N+](=O)[O-])cc3)n2)cc(OC)c1OC	58%	21%	52%	13%	53%	pIC50 (K562): < 4.00; pIC50 (PANC-1 [4]): < 4.00; pIC50 (HeLa [5]): 4.24; pIC50 (MCF7 [6]): 4.09
COc1cc(-c2nc(N)n(CC(=O)Nc3ccc(C)cc3F)n2)cc(OC)c1OC	32%	25%	21%	12%	22%	–
COc1cc(-c2nc(N)n(CC(=O)c3cccc(Br)c3)n2)cc(OC)c1OC	66%	–	59%	35%	51%	pIC50 (K562): < 4.00; pIC50 (PANC-1 [4]): 4.10; pIC50 (HeLa [5]): 4.23; pIC50 (MCF7 [6]): 4.16
